Source: ChEMBL document CHEMBL1146234, “Synthesis and biological evaluation of N-pyrazolyl-N'-alkyl/benzyl/phenylureas: a new class of potent inhibitors of interleukin 8-induced neutrophil chemotaxis” (J Med Chem, 2007)
Active and inactive are the calls of the source. The rule behind the calls is not given here.

Assays:
[1] = test system: Neutrophil; experiment: Inhibition of fMLP-induced neutrophil chemotaxis after 45 mins by Boyden chamber assay; assay type: functional, cell-based; conditions: Homo sapiens
Summary of the method: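 Leading-front Boyden assay with donor neutrophils. Cells were preincubated 15 min at room temperature ± compound. Then 4 × 10⁵ cells were placed above a 3 µm cellulose ester filter, with IL8 or fMLP below. After 45 min at 37 °C, filters were hematoxylin-stained and the leading-front distance was read at ×400, 5 fields per filter, in duplicate. Net migration = stimulated minus spontaneous. IC₅₀ came from nonlinear regression, ≥3 experiments.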

[2] = target: Tyrosine-protein kinase Fgr (Homo sapiens) (UniProt P09769); experiment: Binding affinity to Fgr
Sequence of Tyrosine-protein kinase Fgr (Homo sapiens) (P09769 2-529 limits assumed): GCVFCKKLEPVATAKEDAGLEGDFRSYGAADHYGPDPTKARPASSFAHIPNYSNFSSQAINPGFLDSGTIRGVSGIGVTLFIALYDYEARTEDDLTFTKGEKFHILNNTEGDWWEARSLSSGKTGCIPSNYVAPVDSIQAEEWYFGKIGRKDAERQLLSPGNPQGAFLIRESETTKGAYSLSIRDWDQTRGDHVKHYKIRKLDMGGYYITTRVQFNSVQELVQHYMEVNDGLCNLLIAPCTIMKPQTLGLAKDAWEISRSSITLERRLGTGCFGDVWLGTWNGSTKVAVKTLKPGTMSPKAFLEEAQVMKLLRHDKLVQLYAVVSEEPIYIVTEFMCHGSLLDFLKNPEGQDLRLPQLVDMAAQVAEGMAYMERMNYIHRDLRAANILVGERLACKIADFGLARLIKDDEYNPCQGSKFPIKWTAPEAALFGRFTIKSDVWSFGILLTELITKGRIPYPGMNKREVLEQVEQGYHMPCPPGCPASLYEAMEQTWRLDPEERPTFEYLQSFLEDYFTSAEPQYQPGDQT

[3] = target: Mitogen-activated protein kinase 1 (Homo sapiens) (UniProt P28482); experiment: Binding affinity to ERK2
Sequence of Mitogen-activated protein kinase 1 (Homo sapiens) (P28482 whole entry): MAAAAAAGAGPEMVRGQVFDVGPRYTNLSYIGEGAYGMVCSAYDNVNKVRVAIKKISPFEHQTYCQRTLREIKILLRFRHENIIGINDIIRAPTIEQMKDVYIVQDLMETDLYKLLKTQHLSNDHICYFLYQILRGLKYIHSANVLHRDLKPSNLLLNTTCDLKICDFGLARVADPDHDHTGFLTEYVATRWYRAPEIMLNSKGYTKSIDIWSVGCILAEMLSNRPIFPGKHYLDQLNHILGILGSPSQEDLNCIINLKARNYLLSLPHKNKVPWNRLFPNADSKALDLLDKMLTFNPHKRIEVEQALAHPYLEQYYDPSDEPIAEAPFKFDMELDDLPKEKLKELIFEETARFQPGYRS

[4] = target: Mitogen-activated protein kinase 14 (Homo sapiens) (UniProt Q16539); experiment: Binding affinity to p38alpha
Sequence of Mitogen-activated protein kinase 14 (Homo sapiens) (Q16539 whole entry): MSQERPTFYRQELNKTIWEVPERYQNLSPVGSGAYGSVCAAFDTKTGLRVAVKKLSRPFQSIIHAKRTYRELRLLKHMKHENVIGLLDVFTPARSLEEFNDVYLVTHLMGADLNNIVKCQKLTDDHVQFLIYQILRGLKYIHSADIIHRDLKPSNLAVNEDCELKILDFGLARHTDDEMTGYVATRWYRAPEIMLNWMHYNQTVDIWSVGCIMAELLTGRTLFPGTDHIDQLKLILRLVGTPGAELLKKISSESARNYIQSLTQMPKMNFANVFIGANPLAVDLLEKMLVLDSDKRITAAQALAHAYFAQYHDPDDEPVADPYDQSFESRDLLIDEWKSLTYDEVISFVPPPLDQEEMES

[5] = target: T1, Mitogen-activated protein kinase 13 (Homo sapiens) (UniProt O15264); experiment: Binding affinity p38delta
T1 sequence (whole entry): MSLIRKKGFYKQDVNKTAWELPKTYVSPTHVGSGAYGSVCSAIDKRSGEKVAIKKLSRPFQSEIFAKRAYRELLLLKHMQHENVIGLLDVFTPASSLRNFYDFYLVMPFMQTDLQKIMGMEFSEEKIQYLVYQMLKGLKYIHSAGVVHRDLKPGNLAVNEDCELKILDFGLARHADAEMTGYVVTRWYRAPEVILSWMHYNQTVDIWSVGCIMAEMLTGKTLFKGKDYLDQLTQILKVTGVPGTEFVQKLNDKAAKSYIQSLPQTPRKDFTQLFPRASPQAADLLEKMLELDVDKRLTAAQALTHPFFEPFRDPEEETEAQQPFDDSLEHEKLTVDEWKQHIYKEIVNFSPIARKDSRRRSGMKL

[6] = target: Mitogen-activated protein kinase 9 (Homo sapiens) (UniProt P45984); experiment: Binding affinity to JNK2
Sequence of Mitogen-activated protein kinase 9 (Homo sapiens) (P45984 whole entry, looked up): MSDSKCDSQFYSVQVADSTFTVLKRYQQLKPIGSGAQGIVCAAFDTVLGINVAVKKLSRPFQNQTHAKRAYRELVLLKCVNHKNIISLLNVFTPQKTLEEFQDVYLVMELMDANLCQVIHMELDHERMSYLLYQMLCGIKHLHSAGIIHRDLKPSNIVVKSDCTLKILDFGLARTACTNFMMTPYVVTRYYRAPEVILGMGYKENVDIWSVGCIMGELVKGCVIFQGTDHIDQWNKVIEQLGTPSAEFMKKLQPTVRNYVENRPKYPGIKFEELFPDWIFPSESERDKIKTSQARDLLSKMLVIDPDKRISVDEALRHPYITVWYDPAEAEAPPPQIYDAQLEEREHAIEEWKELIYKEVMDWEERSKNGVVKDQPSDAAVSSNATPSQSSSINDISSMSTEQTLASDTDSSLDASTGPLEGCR

[7] = target: RAC-alpha serine/threonine-protein kinase (Homo sapiens) (UniProt P31749); experiment: Binding affinity to Akt1
Sequence of RAC-alpha serine/threonine-protein kinase (Homo sapiens) (P31749 whole entry): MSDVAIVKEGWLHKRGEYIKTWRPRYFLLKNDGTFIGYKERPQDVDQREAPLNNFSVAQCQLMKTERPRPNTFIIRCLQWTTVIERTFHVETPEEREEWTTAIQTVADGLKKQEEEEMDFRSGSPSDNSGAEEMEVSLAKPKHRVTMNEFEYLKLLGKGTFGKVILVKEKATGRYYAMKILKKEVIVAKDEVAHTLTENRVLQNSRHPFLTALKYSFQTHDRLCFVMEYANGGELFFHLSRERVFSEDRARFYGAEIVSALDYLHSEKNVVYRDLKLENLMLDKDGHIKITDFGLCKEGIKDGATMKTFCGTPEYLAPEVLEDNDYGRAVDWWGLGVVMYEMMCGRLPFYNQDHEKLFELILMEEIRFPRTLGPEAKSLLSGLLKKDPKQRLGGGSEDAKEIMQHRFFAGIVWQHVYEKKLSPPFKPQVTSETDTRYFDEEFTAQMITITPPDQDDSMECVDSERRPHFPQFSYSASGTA

[8] = target: C-C chemokine receptor type 2 (Homo sapiens) (UniProt P41597); experiment: Binding affinity to CCR2
Sequence of C-C chemokine receptor type 2 (Homo sapiens) (P41597 whole entry, looked up): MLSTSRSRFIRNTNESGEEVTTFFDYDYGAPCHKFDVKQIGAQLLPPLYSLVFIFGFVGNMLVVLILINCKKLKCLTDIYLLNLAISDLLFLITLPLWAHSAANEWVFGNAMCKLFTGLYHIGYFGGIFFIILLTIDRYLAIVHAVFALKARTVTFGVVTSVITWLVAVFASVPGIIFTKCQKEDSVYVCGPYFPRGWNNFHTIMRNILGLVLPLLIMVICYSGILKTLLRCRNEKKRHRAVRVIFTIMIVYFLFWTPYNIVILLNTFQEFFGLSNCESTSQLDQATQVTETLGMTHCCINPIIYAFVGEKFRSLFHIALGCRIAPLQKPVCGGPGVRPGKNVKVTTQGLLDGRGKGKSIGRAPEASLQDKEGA

[9] = test system: Neutrophil; experiment: Cytotoxicity against human neutrophils assessed as viable cells after 2 hrs; assay type: functional; design: concentration or dose not given beside the values
Summary of the method: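 Human neutrophils (2 × 10⁶/mL) from healthy donors were incubated 2 h at 37 °C under CO₂ in HBSS:PBS (3:1) with 1 mg/mL BSA, with compounds. Membrane integrity was read by fluorescein diacetate/ethidium bromide staining for 10 min at room temperature, under UV dark-field microscopy. Green cells were scored viable; red nuclei were scored necrotic.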

[10] = target: T2, Mitogen-activated protein kinase 12 (Homo sapiens) (UniProt P53778); experiment: Binding affinity to p38-gamma
T2 sequence (whole entry): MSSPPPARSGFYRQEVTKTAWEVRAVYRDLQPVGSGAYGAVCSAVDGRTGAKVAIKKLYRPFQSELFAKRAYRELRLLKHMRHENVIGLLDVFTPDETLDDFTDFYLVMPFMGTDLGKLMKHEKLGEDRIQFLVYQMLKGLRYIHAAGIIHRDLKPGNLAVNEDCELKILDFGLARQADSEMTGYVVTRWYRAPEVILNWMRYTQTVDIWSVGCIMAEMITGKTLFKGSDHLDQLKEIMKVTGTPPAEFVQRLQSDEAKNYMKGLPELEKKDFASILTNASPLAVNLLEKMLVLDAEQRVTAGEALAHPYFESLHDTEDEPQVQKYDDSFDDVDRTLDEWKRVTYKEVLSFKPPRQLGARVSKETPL

[11] = target: T3, C-C chemokine receptor type 1 (Homo sapiens) (UniProt P32246); experiment: Binding affinity to CCR1
T3 sequence (whole entry): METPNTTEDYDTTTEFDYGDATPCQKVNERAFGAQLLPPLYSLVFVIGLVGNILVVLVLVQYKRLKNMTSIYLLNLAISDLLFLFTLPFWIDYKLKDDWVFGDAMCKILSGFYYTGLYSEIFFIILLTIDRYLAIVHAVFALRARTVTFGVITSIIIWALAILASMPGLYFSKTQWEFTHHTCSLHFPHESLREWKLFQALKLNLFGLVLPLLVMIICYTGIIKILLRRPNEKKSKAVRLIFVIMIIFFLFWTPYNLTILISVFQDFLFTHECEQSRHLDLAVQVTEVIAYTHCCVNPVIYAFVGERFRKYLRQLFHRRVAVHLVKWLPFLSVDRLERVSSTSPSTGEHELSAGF

[12] = target: Mitogen-activated protein kinase 3 (Homo sapiens) (UniProt P27361); experiment: Binding affinity to ERK1
Sequence of Mitogen-activated protein kinase 3 (Homo sapiens) (P27361 whole entry): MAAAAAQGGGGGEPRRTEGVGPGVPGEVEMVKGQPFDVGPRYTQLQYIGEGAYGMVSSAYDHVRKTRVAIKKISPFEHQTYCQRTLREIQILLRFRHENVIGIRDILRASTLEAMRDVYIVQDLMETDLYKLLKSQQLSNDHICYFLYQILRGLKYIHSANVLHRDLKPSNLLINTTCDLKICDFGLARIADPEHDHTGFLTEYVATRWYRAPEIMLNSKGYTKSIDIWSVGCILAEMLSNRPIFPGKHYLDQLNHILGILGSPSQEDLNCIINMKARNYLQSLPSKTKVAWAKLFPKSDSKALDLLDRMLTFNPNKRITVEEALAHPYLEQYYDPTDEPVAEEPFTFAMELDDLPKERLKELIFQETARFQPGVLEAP

[13] = target: Mitogen-activated protein kinase 8 (Homo sapiens) (UniProt P45983); experiment: Binding affinity to JNK1
Sequence of Mitogen-activated protein kinase 8 (Homo sapiens) (P45983 whole entry): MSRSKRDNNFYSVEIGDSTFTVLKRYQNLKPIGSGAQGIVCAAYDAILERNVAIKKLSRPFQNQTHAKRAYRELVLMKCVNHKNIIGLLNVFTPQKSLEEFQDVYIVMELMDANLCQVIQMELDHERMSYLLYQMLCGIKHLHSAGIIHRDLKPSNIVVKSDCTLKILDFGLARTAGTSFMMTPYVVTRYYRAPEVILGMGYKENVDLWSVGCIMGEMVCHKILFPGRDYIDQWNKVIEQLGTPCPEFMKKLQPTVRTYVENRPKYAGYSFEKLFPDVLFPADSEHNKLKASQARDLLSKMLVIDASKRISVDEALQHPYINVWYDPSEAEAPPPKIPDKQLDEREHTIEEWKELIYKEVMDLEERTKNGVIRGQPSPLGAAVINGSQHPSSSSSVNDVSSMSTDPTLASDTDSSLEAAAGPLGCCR

[14] = target: T4, C-C chemokine receptor type 3 (Homo sapiens) (UniProt P51677); experiment: Binding affinity to CCR3
T4 sequence (whole entry): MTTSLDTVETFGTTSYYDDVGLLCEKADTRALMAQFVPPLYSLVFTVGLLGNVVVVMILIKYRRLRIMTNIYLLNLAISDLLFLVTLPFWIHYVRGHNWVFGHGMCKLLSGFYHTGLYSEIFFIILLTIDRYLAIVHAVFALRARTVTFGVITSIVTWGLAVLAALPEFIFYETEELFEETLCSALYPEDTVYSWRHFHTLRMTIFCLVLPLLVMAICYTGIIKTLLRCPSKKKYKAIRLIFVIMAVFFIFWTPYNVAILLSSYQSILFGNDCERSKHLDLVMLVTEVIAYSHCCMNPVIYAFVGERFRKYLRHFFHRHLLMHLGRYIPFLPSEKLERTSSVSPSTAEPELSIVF

[15] = target: T5, C-X-C chemokine receptor type 2 (Homo sapiens) (UniProt P25025); experiment: Binding affinity to CXCR2
T5 sequence (whole entry): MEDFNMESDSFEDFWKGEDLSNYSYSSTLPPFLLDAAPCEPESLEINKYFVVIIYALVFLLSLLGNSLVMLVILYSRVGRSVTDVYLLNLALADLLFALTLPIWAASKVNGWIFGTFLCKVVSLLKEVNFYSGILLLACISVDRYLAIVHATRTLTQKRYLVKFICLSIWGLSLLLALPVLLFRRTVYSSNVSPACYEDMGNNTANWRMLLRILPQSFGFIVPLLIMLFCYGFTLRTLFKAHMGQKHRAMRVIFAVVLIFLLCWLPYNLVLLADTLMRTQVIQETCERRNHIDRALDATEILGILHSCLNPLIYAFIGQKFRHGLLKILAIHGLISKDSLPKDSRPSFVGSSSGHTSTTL

[16] = target: Tyrosine-protein kinase HCK (Homo sapiens) (UniProt P08631); experiment: Binding affinity to Hck
Sequence of Tyrosine-protein kinase HCK (Homo sapiens) (P08631 2-526 limits assumed): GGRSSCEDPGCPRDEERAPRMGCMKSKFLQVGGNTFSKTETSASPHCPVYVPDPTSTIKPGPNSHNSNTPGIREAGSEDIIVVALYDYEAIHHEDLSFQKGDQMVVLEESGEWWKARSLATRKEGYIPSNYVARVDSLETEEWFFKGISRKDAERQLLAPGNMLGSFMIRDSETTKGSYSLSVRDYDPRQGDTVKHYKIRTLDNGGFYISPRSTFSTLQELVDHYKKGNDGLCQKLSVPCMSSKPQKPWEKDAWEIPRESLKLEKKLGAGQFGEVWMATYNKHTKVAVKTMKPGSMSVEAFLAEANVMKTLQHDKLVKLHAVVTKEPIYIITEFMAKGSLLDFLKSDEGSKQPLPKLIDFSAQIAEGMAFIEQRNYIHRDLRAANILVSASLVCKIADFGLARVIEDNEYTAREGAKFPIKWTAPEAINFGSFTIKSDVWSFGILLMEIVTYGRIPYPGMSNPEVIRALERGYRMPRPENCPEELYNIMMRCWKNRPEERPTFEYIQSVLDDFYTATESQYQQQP

[17] = target: Proto-oncogene tyrosine-protein kinase Src (Homo sapiens) (UniProt P12931); experiment: Binding affinity to SRC
Sequence of Proto-oncogene tyrosine-protein kinase Src (Homo sapiens) (P12931 2-536 limits assumed): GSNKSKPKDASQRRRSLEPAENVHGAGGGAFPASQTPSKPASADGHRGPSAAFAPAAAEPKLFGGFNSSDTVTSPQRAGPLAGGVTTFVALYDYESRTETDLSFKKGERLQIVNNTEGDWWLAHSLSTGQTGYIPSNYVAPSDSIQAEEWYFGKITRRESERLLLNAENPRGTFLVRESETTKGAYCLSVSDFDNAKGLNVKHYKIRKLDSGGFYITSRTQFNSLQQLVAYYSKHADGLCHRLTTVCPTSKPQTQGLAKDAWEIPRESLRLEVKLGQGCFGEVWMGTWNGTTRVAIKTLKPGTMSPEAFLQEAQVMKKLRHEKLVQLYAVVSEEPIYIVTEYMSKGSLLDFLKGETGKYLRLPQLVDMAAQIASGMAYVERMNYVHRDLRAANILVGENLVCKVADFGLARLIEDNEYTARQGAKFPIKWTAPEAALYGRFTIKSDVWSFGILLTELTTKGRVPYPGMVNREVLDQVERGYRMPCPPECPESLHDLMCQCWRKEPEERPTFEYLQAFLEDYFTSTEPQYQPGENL

[18] = target: Mitogen-activated protein kinase 11 (Homo sapiens) (UniProt Q15759); experiment: Binding affinity to p38beta2
Sequence of Mitogen-activated protein kinase 11 (Homo sapiens) (Q15759 whole entry): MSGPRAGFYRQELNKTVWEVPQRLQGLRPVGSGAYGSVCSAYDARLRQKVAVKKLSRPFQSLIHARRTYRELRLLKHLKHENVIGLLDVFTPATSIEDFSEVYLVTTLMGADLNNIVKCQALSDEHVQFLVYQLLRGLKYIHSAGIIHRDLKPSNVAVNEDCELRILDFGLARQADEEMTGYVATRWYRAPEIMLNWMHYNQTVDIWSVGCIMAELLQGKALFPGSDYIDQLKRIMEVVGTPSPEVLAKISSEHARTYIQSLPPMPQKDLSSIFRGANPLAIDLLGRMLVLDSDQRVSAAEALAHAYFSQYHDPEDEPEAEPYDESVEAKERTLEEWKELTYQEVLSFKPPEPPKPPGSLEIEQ

Activity [2]	Activity [3]	Activity [4]	Activity [5]	Activity [6]	Activity [7]	Activity [8]	Activity [10]	Activity [11]	Activity [12]	Activity [13]	Activity [14]	Activity [15]	Activity [16]	Activity [17]	Activity [18]	Compound	Activity [1]	Activity [9]
inactive	inactive	inactive	inactive	inactive	inactive	inactive	inactive	inactive	inactive	inactive	inactive	inactive	inactive	inactive	inactive	CCOC(=O)c1cnn(CC(O)c2ccccc2)c1NC(=O)NCc1ccccc1 (centres undefined)	inactive	90%
inactive	inactive	inactive	inactive	inactive	inactive	inactive	inactive	inactive	inactive	inactive	inactive	inactive	inactive	inactive	inactive	CCOC(=O)c1cnn(CC(O)c2ccccc2)c1NC(=O)NC(C)C (centres undefined)	inactive	90%
inactive	inactive	inactive	inactive	inactive	inactive	inactive	inactive	inactive	inactive	inactive	inactive	inactive	inactive	inactive	inactive	CCOC(=O)c1cnn(CC(O)c2ccccc2)c1NC(=O)Nc1ccccc1 (centres undefined)	inactive	90%
